Article PMC6467790 (Journal of medicinal chemistry, 2018)
“Also recorded” adds a separate entry of the source.

Tests used:
PAMPA permeability assay = format: in vitro ADME; conditions: pH 7.4
BT474 cells [1] = assay: IncuCyte live cell proliferation, BT474; format: cell-based, human
Summary of the method: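 BT474 cells were treated with test compound. Growth was followed by live-cell imaging every 4 h over 300 h, with percent confluence as the read-out.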

HEK293T = assay: Bright-field microscopy of live cells, HEK293T; format: cell-based, human; conditions: 24 h, N73: between 5 and 10 μM
MDA-MB-231 = assay: Bright-field microscopy of live cells, MDA-MB-231; format: cell-based, human; conditions: MDA-MB-231, 24 h; N73: between 5 and 10 μM
KDM4A = biological target: T1, KDM4A (Homo sapiens, UniProt O75164); assay: AlphaLISA demethylase assay, KDM4A; format: biochemical
T1 sequence (O75164 1-359 limits assumed): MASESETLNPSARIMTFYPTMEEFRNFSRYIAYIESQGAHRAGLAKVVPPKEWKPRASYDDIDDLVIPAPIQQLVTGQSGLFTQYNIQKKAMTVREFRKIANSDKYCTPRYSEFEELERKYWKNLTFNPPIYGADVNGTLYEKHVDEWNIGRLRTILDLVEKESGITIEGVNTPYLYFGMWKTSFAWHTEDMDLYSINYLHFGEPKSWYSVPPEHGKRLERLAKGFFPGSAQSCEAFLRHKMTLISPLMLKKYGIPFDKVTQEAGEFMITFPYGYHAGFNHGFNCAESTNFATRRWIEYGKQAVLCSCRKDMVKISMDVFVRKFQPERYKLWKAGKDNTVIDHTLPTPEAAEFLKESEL

KDM5A = assay: ESI mass spectrometry of KDM5A with inhibitors; format: binding, human; conditions: KDM5A 50 μM, inhibitor 0.5 mM, 30 min, ambient temperature
MCF7 = assay: Bright-field microscopy of live cells, MCF7; format: cell-based, human; conditions: MCF7, 24 h; N73: between 5 and 10 μM
KDM5A(1−739)ΔAP = biological target: T2, KDM5A(1−739)ΔAP (Homo sapiens, UniProt P29375, DEL88-347); assay: Promega Succinate-Glo demethylase assay; format: biochemical; conditions: for reversibility of inhibition after buffer exchange / dialysis: [E] = 5 μM, initial [I] = 100 μM, four times of buffer exchange; for dependence of inhibition of KDM5A on αKG concentration: three αKG concentrations (10, 100, 1000 μM), 20 min preincubation; for effect of preincubation with KDM5A on inhibition potency: with or without incubation for 20 min
T2 sequence (P29375 with tags, fused parts or gaps DEL88-347 limits assumed): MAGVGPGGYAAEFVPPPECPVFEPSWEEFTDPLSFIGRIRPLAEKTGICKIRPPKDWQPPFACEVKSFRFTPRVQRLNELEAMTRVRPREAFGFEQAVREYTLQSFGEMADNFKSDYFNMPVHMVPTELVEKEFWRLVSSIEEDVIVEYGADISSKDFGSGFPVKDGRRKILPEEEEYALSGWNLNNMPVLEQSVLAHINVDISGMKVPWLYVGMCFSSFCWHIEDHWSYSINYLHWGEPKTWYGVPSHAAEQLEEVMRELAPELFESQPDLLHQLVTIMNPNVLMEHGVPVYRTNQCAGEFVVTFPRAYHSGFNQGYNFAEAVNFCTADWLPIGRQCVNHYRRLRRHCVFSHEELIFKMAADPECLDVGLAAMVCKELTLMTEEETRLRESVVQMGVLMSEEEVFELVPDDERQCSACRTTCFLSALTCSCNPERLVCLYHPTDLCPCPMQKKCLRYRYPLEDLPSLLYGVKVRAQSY
Summary of the method: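 Succinate-Glo assay: KDM5A(1−739)ΔAP (0.8 μM) was preincubated 20 min with 2-fold serial dilutions of test compound. Reactions were started with αKG (10, 100 or 1000 μM) plus H3(1−24)K4me3 peptide (60 μM), in 10 μM (NH4)2Fe(SO4)2, 100 μM ascorbate, 50 mM HEPES pH 8.0 and 5% DMSO. They ran 10 min at ambient temperature (n = 3), then succinate detection reagents were added. IC50 came from a four-parameter fit.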

K562 cells = conditions: 10 nM; cited from earlier work
BT474 cells [2] = assay: Cellular H3K4me3 level in BT474 cells; format: cell-based, human
BT474 cells [3] = assay: Cellular extract experiment, BT474 cells; format: in vitro ADME, human
[4] = Stability in culture media; format: in vitro ADME; conditions: after 24 h
MCF7 cells [5] = assay: Western blot of histone methylation levels in MCF7 cells; format: cell-based, human
Summary of the method: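 MCF7 cells were treated with test compound at the indicated concentrations, or 0.1% DMSO, for 30 or 48 h. Total cell lysates were analysed by Western blot with histone methylation antibodies.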

MCF7 cells [6] = assay: Real-time RT-PCR of KDM5 target genes in MCF7 cells; format: cell-based, human; conditions: MCF7, 1 μM for 2 days
KDM5B [7] = conditions: cited from earlier work
KDM5B [8] = assay: AlphaLISA demethylase assay, KDM5B; format: biochemical, human; conditions: AlphaLISA IC50 values; recombinant catalytic domains, same enzyme concentration
KDM5A catalytic domain = assay: Isothermal titration calorimetry, binding to KDM5A catalytic domain; parameters: species or system human; conditions: ITC
Summary of the method: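 Binding was measured by isothermal titration calorimetry with the KDM5A(1−588)ΔAP catalytic-domain construct (internal ARID and PHD1 deleted). KD was the read-out.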

CC(C)OC(=O)c1ccnc2cc(C(OCCN3CCCCC3)c3cccc(N)c3)sc12 (stereo not drawn) [SI-5, Isopropyl 2-((3-Aminophenyl)(2-(piperidin-1-yl)-ethoxy)methyl)thieno[3,2-b]pyridine-7-carboxylate]
Papp at 30 min, 0.05 mM (PAMPA permeability assay): > 100 ×10⁻⁶ cm/s
growth inhibition (percent confluence) (BT474 cells [1]; BT474, highest concentration tested 28 μM): some growth inhibition at the highest concentration tested

CN(C)C/C=C/C(=O)Nc1cccc(C(OCCN2CCCCC2)c2cc3nccc(C(=O)O)c3s2)c1 (stereo not drawn) [N71, (E)-2-((3-(4-(Dimethylamino)but-2-enamido)-phenyl)(2-(piperidin-1-yl)ethoxy)methyl)thieno[3,2-b]pyridine-7-carboxylic Acid]
cell killing / effect on cell growth (HEK293T): no effect on cell growth
cell killing / effect on cell growth (MDA-MB-231): no effect on cell growth
inhibition constants against KDM4A, N70 compared with N71 (KDM4A): about the same
covalent modification of KDM5A enzyme by mass spectrometry (KDM5A): covalently modified KDM5A enzyme completely
cell killing / effect on cell growth (MCF7): no effect on cell growth
dependence of inhibition of KDM5A on enzyme concentration (KDM5A(1−739)ΔAP): dependent on enzyme concentration
kinact/KI (KDM5A(1−739)ΔAP): ~8000 M⁻¹ s⁻¹
IC50 value lower than that of N70 (KDM5A(1−739)ΔAP; 100 μM αKG concentration): ~ 50 fold
reversibility of inhibition after buffer exchange / dialysis (KDM5A(1−739)ΔAP): persisted even after dialysis; also recorded: does not perturb N71 complex with KDM5A; also recorded: no effect on the inhibition
dependence of inhibition of KDM5A on αKG concentration (KDM5A(1−739)ΔAP): no significant change to IC50 values with variation in αKG concentration; also recorded: did not appear to be sensitive to the αKG concentration
effect of preincubation with KDM5A on inhibition potency (KDM5A(1−739)ΔAP): increased inhibition potency

CN(C)C/C=C/C(=O)Nc1cc2c(Nc3ccc(F)c(Cl)c3)ncnc2cc1O[C@H]1CCOC1 [Afatinib]
cytotoxicity for EGFR expressing K562 cells (K562 cells): complete cytotoxicity

CC(C)OC(=O)c1ccnc2cc(C(OCCN3CCCCC3)c3cccc(NC(=O)/C=C/CN(C)C)c3)sc12 (stereo not drawn) [N73, Isopropyl (E)-2-((3-(4-(Dimethylamino)but-2-enamido)phenyl)(2-(piperidin-1-yl)ethoxy)methyl)thieno[3,2-b]-pyridine-7-carboxylate]
Papp at 30 min, 0.05 mM (PAMPA permeability assay): 10 to 100 ×10⁻⁶ cm/s
cellular H3K4me3 methylation levels (BT474 cells [2]; BT474, doses up to 5 μM, 48 h, immunocytochemistry): does not increase H3K4me3 level; also recorded: no impact on cellular H3K4me3 methylation levels
intracellular esterase-mediated conversion of ester N73 to acid N71 (BT474 cells [3]; 24 h): appeared to be inefficient
cell extract level of ester N73 relative to acid N71 (BT474 cells [3]; incubated 24 h, lysed): 100 fold
cell killing / effect on cell growth (HEK293T): noteworthy difference in cell killing
cell killing / effect on cell growth (MDA-MB-231): noteworthy difference in cell killing
cell growth (percent confluence) (BT474 cells [1]; BT474, low doses, period of >12 days): do not affect cell growth
remained unchanged in culture media [4]: Approximately 80%
cell killing / effect on cell growth (MCF7): noteworthy difference in cell killing

CCOC(=O)CCNc1cc(N2CCc3ccccc3CC2)nc(-c2ccccn2)n1 [GSK-J4]
overall levels of H3K4me3 or H3K27me3 (MCF7 cells [5]; MCF7, same conditions tested): influences little of the overall levels of H3K4me3 or H3K27me3

CCOC(=O)c1ccnc(CNCC(=O)N(CC)CCN(C)C)c1 [KDM5-C70]
cellular H3K4me3 levels (BT474 cells [2]; BT474, 1 μM): increase in cellular H3K4me3 levels
cellular H3K4me3 levels (MCF7 cells [5]; MCF7, 1 μM): increase in cellular H3K4me3 levels
increase of expression of STING, MT1F, and MT1H (MCF7 cells [6]): up to 6 fold
selectivity for the KDM5 family over KDM4A (KDM5B [7]): 10 ×

Nc1cccc(C(OCCN2CCCCC2)c2cc3nccc(C(=O)O)c3s2)c1 (stereo not drawn) [N70, 2-((3-aminophenyl)(2-(piperidin-1-yl)ethoxy)-methyl)thieno[3,2-b]pyridine-7-carboxylic acid]
Papp at 30 min, 0.05 mM (PAMPA permeability assay): 10 to 100 ×10⁻⁶ cm/s
selectivity for KDM5B over KDM4A (KDM5B [8]): 7−8 fold
inhibition constants against KDM4A, N70 compared with N71 (KDM4A): about the same
reversibility of inhibition after buffer exchange / dialysis (KDM5A(1−739)ΔAP): could be reversed after dialysis; also recorded: removes the noncovalent modifying N70 from solution; also recorded: enzyme activity could be restored after buffer exchange
dependence of inhibition of KDM5A on αKG concentration (KDM5A(1−739)ΔAP): αKG-competitive inhibition; also recorded: dependent on αKG concentration
effect of preincubation with KDM5A on inhibition potency (KDM5A(1−739)ΔAP): insensitive

CN1CCCC1CCOC(c1cc2nccc(C(=O)O)c2s1)c1ccccc1Cl (stereo not drawn) [N49, 2-((2-Chlorophenyl)(2-(1-methylpyrrolidin-2-yl)-ethoxy)methyl)thieno[3,2-b]pyridine-7-carboxylic Acid]
selectivity for KDM5B over KDM4A (KDM5B [8]): 7−8 fold
difference in binding affinity (KD) to KDM5A between N46 and N49 (KDM5A catalytic domain): approximately 2 fold
